# Reference: ChEMBL document CHEMBL1821557, “Novel aryloxy azolyl chalcones with potent activity against Mycobacterium tuberculosis H37Rv” (Eur J Med Chem, 2011)
# What was measured:
# [1] = test system: Mycobacterium tuberculosis; assay: Antitubercular activity against Mycobacterium tuberculosis H37Rv after 4 weeks by agar proportion method; assay type: functional; conditions: 672 h
# In short: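 Agar proportion method on Middlebrook 7H10 agar slants with OADC; compounds in DMSO added at 0.1 mL per 1.9 mL medium. Inoculum was H37Rv grown on L–J medium and suspended in saline with 0.05% Tween-80, ~10^5 bacilli per tube. Incubated 37 °C for 4 weeks; MIC is the lowest concentration with no visible growth.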
# [2] = (§1) Cytotoxicity against african green monkey Vero cells assessed as growth inhibition at 10 times MIC after 24 hrs by MTS assay; assay type: cell-based; conditions: chlorocebus sabaeus, Vero cells; read-out: GI
# In short: (§2)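 Vero cells or mouse bone-marrow-derived macrophages plated at 20,000 cells/well and allowed to adhere overnight (37 °C, 5% CO2). Compounds added at several concentrations for 24 h, then MTS for 2 h, with OD read at 490 nm. IC50 is the concentration giving 50% viability loss; a compound counts as toxic if IC50 ≤10× MIC.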
# [3] = test system: Vero; assay: as §1; assay type: cell-based; conditions: chlorocebus sabaeus, vero, 24 h; in short: as §2
# [4] = Cytotoxicity against mouse BMDM cells assessed as growth inhibition at 10 times MIC after 24 hrs by MTS assay; assay type: cell-based; in short: as §2
# [5] = test system: Mycobacterium tuberculosis; assay: Ex-vivo antitubercular activity against Mycobacterium tuberculosis H37Rv infected in mouse BMDM cells assessed as reduction in intracellular bacterial level after 4 days at 5 times MIC; assay type: functional; parameters: scale not given: the % may be the effect or the level left
# [6] = test system: Mycobacterium tuberculosis; assay: Antitubercular activity against Mycobacterium tuberculosis H37Rv infected in Swiss mouse infected assessed as mouse survival at 100 mg/kg/day, po for 28 days measured on day 30 post infection; assay type: functional
# In short: (§3)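 Outbred Swiss mice infected i.v. with H37Rv at 10^7 CFU/mouse, in groups of 6–8. Daily oral dosing for 28 days: test compounds at 100 mg/kg in peanut oil, or isoniazid at 25 mg/kg. Percent survivors and mean survival time were recorded on day 30 and day 40.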
# [7] = test system: Mycobacterium tuberculosis; assay: Antitubercular activity against Mycobacterium tuberculosis H37Rv infected in Swiss mouse infected assessed as mean survival time of mouse at 100 mg/kg/day, po for 28 days measured on day 30 post infection; assay type: functional; in short: as §3
# [8] = test system: Mycobacterium tuberculosis; assay: Antitubercular activity against Mycobacterium tuberculosis H37Rv infected in Swiss mouse infected assessed as mouse survival at 100 mg/kg/day, po for 28 days measured on day 40 post infection; assay type: functional; in short: as §3
# [9] = test system: Mycobacterium tuberculosis; assay: Antitubercular activity against Mycobacterium tuberculosis H37Rv infected in Swiss mouse infected assessed as mean survival time of mouse survival at 100 mg/kg/day, po for 28 days measured on day 40 post infection; assay type: functional; in short: as §3
# [10] = test system: Mycobacterium tuberculosis; assay: Antitubercular activity against Mycobacterium tuberculosis H37Rv infected in Swiss mouse assessed as inhibition of viable bacterial counts in lungs at 100 mg/kg, po for 28 days measured on day 30 post infection; assay type: functional
# [11] = test system: Mus musculus; assay: Antitubercular activity against Mycobacterium tuberculosis H37Rv infected in Swiss mouse infected assessed as mouse survival at 25 mg/kg/day, po for 28 days measured on day 30 post infection; assay type: functional; in short: as §3
# [12] = test system: Mycobacterium tuberculosis; assay: Antitubercular activity against Mycobacterium tuberculosis H37Rv infected in Swiss mouse infected assessed as mean survival time of mouse at 25 mg/kg/day, po for 28 days measured on day 30 post infection; assay type: functional; in short: as §3
# [13] = test system: Mycobacterium tuberculosis; assay: Antitubercular activity against Mycobacterium tuberculosis H37Rv infected in Swiss mouse infected assessed as mouse survival at 25 mg/kg/day, po for 28 days measured on day 40 post infection; assay type: functional; in short: as §3
# [14] = test system: Mycobacterium tuberculosis; assay: Antitubercular activity against Mycobacterium tuberculosis H37Rv infected in Swiss mouse assessed as inhibition of viable bacterial counts in lungs at 25 mg/kg, po for 28 days measured on day 30 post infection; assay type: functional
# In short: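 Outbred Swiss mice infected i.v. with H37Rv at 10^7 CFU/mouse, in groups of 6–8. Test compounds were given orally at 100 mg/kg daily for 28 days in peanut oil; isoniazid at 25 mg/kg for 28 days. On day 30, serial dilutions of lung homogenate were plated on 7H11 agar and colonies counted after 3–4 weeks at 37 °C. Result is % inhibition of lung CFU versus untreated controls.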
compound,measurement,setting,value
O=C(/C=C/c1ccc(OCc2ccc(Cl)cc2Cl)cc1)c1ccc(OCc2ccc(Cl)cc2Cl)cc1,MIC,[1],> 25 µg/mL
O=C(/C=C/c1ccc(OCc2cccc(Cl)c2)cc1)c1ccc(-n2ccnc2)cc1,MIC,[1],3.12 µg/mL
same,"inhibition at 24 h, 10 times MIC",[2],50%
O=C(/C=C/c1ccc(OCc2ccc(Cl)cc2Cl)cc1)c1ccc(-n2ccnc2)cc1,MIC,[1],3.12 µg/mL
same,Activity,[3],Non-toxic
same,Activity,[4],Non-toxic
same,Activity,[5],99%
same,survival at 100 mg/kg/day,[6],100%
same,MST,[7],30 days
same,survival at 100 mg/kg/day,[8],83%
same,MST,[9],38.5 days
same,inhibition in vivo at 100 mg/kg,[10],13%
O=C(/C=C/c1ccc(OCc2cc(Cl)ccc2Cl)cc1)c1ccc(-n2ccnc2)cc1,MIC,[1],12.5 µg/mL
O=C(/C=C/c1ccc(OCc2ccc(F)cc2F)cc1)c1ccc(-n2ccnc2)cc1,Activity,[5],<50%
O=C(/C=C/c1ccc(OCc2cccc(Cl)c2)cc1)c1ccc(-n2cncn2)cc1,MIC,[1],12.5 µg/mL
O=C(/C=C/c1ccc(OCc2ccc(Cl)cc2Cl)cc1)c1ccc(-n2cncn2)cc1,MIC,[1],25 µg/mL
O=C(/C=C/c1ccc(OCc2cc(Cl)ccc2Cl)cc1)c1ccc(-n2cncn2)cc1,MIC,[1],> 25 µg/mL
O=C(/C=C/c1ccc(OCc2ccc(F)cc2F)cc1)c1ccc(-n2cncn2)cc1,MIC,[1],12.5 µg/mL
O=C(/C=C/c1ccc(OCc2cc(F)ccc2F)cc1)c1ccc(-n2cncn2)cc1,MIC,[1],> 25 µg/mL
O=C(/C=C/c1ccc(Oc2ccc(C(F)(F)F)cc2[N+](=O)[O-])cc1)c1ccc(-n2ccnc2)cc1,MIC,[1],12.5 µg/mL
O=C(/C=C/c1ccc(-n2ccnc2)cc1)c1ccc(OCc2cccc(Cl)c2)cc1,MIC,[1],6.25 µg/mL
O=C(/C=C/c1ccc(-n2ccnc2)cc1)c1ccc(OCc2ccc(Cl)cc2Cl)cc1,MIC,[1],1.56 µg/mL
same,Activity,[3],Non-toxic
same,Activity,[4],Non-toxic
same,Activity,[5],<50%
O=C(/C=C/c1ccc(-n2ccnc2)cc1)c1ccc(OCc2cc(Cl)ccc2Cl)cc1,MIC,[1],3.12 µg/mL
same,"inhibition at 24 h, 10 times MIC",[2],50%
O=C(/C=C/c1ccc(-n2ccnc2)cc1)c1ccc(OCc2ccc(F)cc2F)cc1,MIC,[1],1.56 µg/mL
same,Activity,[3],Non-toxic
same,Activity,[4],Non-toxic
same,Activity,[5],71%
same,survival at 100 mg/kg/day,[6],100%
same,MST,[7],30 days
same,survival at 100 mg/kg/day,[8],100%
same,MST,[9],40 days
same,inhibition in vivo at 100 mg/kg,[10],40%
O=C(/C=C/c1ccc(-n2ccnc2)cc1)c1ccc(OCc2cc(F)ccc2F)cc1,MIC,[1],3.12 µg/mL
same,Activity,[3],Non-toxic
same,Activity,[4],Non-toxic
same,Activity,[5],<50%
O=C(/C=C/c1ccc(-n2cncn2)cc1)c1ccc(OCc2cccc(Cl)c2)cc1,MIC,[1],0.78 µg/mL
same,Activity,[3],Non-toxic
same,Activity,[4],Non-toxic
same,Activity,[5],<50%
O=C(/C=C/c1ccc(-n2cncn2)cc1)c1ccc(OCc2ccc(Cl)cc2Cl)cc1,MIC,[1],> 25 µg/mL
O=C(/C=C/c1ccc(-n2cncn2)cc1)c1ccc(OCc2cc(Cl)ccc2Cl)cc1,MIC,[1],> 25 µg/mL
O=C(/C=C/c1ccc(-n2cncn2)cc1)c1ccc(OCc2ccc(F)cc2F)cc1,MIC,[1],12.5 µg/mL
O=C(/C=C/c1ccc(-n2cncn2)cc1)c1ccc(OCc2cc(F)ccc2F)cc1,MIC,[1],3.12 µg/mL
same,"inhibition at 24 h, 10 times MIC",[2],50%
O=C(/C=C/c1ccc(-n2ccnc2)cc1)c1ccc(Oc2ccc(C(F)(F)F)cc2[N+](=O)[O-])cc1,MIC,[1],12.5 µg/mL
O=C(/C=C/c1ccc(-n2cncn2)cc1)c1ccc(Oc2ccc(C(F)(F)F)cc2[N+](=O)[O-])cc1,MIC,[1],12.5 µg/mL
O=C(/C=C/c1ccc(-n2ccnc2)cc1)c1ccc(-n2ccnc2)cc1,MIC,[1],> 25 µg/mL
O=C(/C=C/c1ccc(-n2cncn2)cc1)c1ccc(-n2cncn2)cc1,MIC,[1],> 25 µg/mL
O=C(/C=C/c1ccccc1)c1ccc(OCc2ccc(Cl)cc2Cl)cc1,MIC,[1],12.5 µg/mL
NNC(=O)c1ccncc1 [ISONIAZID],MIC,[1],0.025 µg/mL
same,Activity,[3],Non-toxic
same,Activity,[4],Non-toxic
same,survival at 25 mg/kg/day,[11],100%
same,MST,[12],30 days
same,survival at 25 mg/kg/day,[13],100%
same,inhibition in vivo at 25 mg/kg,[14],100%
